Among the data in ChEMBL document CHEMBL2150851, “Selective nitrile inhibitors to modulate the proteolytic synergism of cathepsins S and F” (J Med Chem, 2012) are Ki and inhibition values, retold here.

SMILES strings stand for the structures.

Experiment [1] addresses T1, Cathepsin S (Homo sapiens, UniProt P25774). Briefly: Inhibition of human cathepsin S using Z-Phe-Val-Arg-pNA as substrate after 10 mins by spectrophotometric analysis.
Experiment [2] addresses T2, Cathepsin K (Homo sapiens, UniProt P43235).
T2 sequence (P43235 whole entry): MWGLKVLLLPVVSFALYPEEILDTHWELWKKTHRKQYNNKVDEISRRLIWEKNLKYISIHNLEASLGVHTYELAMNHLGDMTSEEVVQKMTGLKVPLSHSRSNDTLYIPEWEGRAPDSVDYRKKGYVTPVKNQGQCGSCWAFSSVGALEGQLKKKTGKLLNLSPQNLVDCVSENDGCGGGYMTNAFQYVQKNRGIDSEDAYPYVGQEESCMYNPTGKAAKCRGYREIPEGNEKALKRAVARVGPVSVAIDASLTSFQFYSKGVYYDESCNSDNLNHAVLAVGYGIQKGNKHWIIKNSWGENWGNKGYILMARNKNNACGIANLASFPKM
Briefly: Inhibition of human cathepsin K using Z-Leu-Arg-AMC as substrate after 10 mins by fluorimetric analysis.

Experiment [3] has as its target T3, Cathepsin B (Homo sapiens, UniProt P07858). In words: Inhibition of human cathepsin B using Z-Arg-Arg-pNA as substrate after 10 mins by spectrophotometric analysis.
The target of experiment [4] is T4, Cathepsin F (Homo sapiens, UniProt Q9UBX1).
T4 sequence (Q9UBX1 whole entry): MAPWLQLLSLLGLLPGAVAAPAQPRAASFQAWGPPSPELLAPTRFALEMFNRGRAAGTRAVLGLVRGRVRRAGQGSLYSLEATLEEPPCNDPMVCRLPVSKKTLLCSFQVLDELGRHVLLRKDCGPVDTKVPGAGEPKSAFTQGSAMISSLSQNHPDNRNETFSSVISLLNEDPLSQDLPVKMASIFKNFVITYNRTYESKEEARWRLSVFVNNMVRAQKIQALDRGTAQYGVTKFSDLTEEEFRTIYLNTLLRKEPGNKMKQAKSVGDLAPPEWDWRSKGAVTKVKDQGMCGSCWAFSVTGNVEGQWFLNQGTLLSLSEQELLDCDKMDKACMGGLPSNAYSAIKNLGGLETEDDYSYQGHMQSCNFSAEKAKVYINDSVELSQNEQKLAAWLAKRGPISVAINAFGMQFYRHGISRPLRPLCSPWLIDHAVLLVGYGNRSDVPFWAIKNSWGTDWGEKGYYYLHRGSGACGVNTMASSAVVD
Briefly: Inhibition of human recombinant cathepsin F using Z-Phe-Arg-AMC as substrate after 8 min by fluorimetric analysis.

Experiment [5] addresses T5, Procathepsin L (Homo sapiens, UniProt P07711). Briefly: Inhibition of human cathepsin L using Z-Phe-Arg-pNA as substrate after 10 mins by spectrophotometric analysis.
Target sequence in this assay (P07711 whole entry): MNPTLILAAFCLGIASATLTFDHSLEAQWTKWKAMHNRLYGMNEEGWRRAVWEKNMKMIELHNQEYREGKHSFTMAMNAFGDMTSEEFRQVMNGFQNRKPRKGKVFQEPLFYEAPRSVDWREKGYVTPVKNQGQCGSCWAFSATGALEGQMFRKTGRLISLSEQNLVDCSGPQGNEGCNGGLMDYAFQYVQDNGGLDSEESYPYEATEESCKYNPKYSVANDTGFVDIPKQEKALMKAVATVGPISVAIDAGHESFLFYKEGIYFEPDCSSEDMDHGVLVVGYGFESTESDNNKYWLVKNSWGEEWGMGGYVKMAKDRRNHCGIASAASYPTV
In experiment [6] the target is T4, Cathepsin F. Briefly: Inhibition of human recombinant cathepsin F using Z-Phe-Arg-AMC as substrate by fluorimetric analysis. Summed up:
(§1)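 Human enzyme activity was followed with a chromogenic or fluorogenic peptide substrate, in duplicate experiments at five or more inhibitor concentrations. Mean steady-state rates were plotted against inhibitor concentration and fitted by nonlinear regression to give IC50. IC50 was then corrected to zero substrate concentration to give Ki. Standard errors of the regression are reported.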

Experiment [7] has as its target T5, Procathepsin L. Briefly: Inhibition of human cathepsin L using Z-Phe-Arg-pNA as substrate by spectrophotometric analysis. The conditions noted are these: TDE = time-dependent effect. Summed up: as §1
Target sequence in this assay (P07711 114-333 limits assumed): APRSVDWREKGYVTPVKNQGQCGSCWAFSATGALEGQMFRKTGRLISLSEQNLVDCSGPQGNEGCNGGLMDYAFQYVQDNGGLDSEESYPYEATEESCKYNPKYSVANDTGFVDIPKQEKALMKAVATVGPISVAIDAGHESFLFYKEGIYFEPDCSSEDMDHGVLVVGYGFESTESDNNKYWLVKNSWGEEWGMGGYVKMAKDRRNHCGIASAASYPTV
The target of experiment [8] is T6, Cathepsin K (Homo sapiens) (UniProt P43235).
T6 sequence (whole entry): T2 sequence (P43235 whole entry)
Briefly: Inhibition of human cathepsin K using Z-Leu-Arg-AMC as substrate by fluorimetric analysis. The conditions noted are these: TDE = time-dependent effect. Summed up: as §1

Experiment [9] addresses T3, Cathepsin B. In words: Inhibition of human cathepsin B using Z-Arg-Arg-pNA as substrate by spectrophotometric analysis. The following applies: TDE = time-dependent effect. Summed up:
as §1

The target of experiment [10] is T5, Procathepsin L. Briefly: Inhibition of human cathepsin L using Z-Phe-Arg-pNA as substrate after 80 mins by spectrophotometric analysis.
Target sequence in this assay (P07711 whole entry): as the sequence (P07711 whole entry) above
Experiment [11] addresses T1, Cathepsin S. In words: Inhibition of human cathepsin S using Z-Phe-Val-Arg-pNA as substrate after 80 mins by spectrophotometric analysis.
Experiment [12] concerns the target T2, Cathepsin K. Briefly: Inhibition of human cathepsin K using Z-Leu-Arg-AMC as substrate after 80 mins by fluorimetric analysis.
Experiment [13] has as its target T3, Cathepsin B. Briefly: Inhibition of human cathepsin B using Z-Arg-Arg-pNA as substrate after 80 mins by spectrophotometric analysis.

T1 sequence (P25774 whole entry): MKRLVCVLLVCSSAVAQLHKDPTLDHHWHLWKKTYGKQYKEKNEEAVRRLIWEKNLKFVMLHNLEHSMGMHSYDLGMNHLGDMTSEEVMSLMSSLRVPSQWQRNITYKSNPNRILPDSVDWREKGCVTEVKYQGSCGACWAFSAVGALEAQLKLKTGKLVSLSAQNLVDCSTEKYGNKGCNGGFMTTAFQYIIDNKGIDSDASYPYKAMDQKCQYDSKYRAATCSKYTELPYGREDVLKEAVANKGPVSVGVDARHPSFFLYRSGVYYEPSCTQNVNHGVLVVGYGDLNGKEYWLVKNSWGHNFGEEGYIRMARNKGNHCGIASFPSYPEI

As to `CC(C)CS(=O)(=O)CC(NC(=O)c1cc(-c2ccccc2)cs1)C(=O)NCC#N` (racemic), the inhibitory constant (Ki) (commonly a dissociation constant, usually derived from enzyme kinetics or from competition with a known ligand) in [1] was 60 nM; in [2], more than 4 µM; in [3], 6.4 µM; in experiment [4], more than 4 µM; in experiment [5] it was more than 4 µM.

Consider `CC(C)CS(=O)(=O)CC(NC(=O)c1ccccc1)C(=O)NCC#N` (racemic), for which the Ki was 40 nM in experiment [1]; more than 40 µM in [2]; 40 µM in experiment [3]; more than 40 µM in [4]; more than 40 µM in experiment [5].

Turning to `CC(C)CS(=O)(=O)CC(NC(=O)c1cc2ccsc2s1)C(=O)NCC#N` (racemic), the Ki in [1] was 100 nM; in [2], more than 4 µM; in [3], 7.2 µM; in experiment [4], more than 4 µM; in experiment [5], more than 4 µM.

In the case of `CC(C)CS(=O)(=O)CC(NC(=O)c1ccc(-c2cccs2)cc1)C(=O)NCC#N` (racemic), the Ki in experiment [1] was 200 nM; in experiment [2] it was more than 4 µM; in experiment [3], 3.9 µM; in experiment [4], more than 4 µM; in experiment [5], more than 4 µM.

`CC(C)CS(=O)(=O)CC(NC(=O)c1cc2ccccc2s1)C(=O)NCC#N` (racemic): the Ki was 89 nM in experiment [1]; more than 4 µM in [2]; 6.8 µM in [3]; more than 4 µM in experiment [4]; more than 4 µM in experiment [5].

`CC(C)CS(=O)(=O)CC(NC(=O)c1ccc(-c2ccccc2)s1)C(=O)NCC#N` (racemic): the inhibition constant Ki is 61 nM in [1]; more than 4 µM in experiment [2]; 5.1 µM in experiment [3]; more than 4 µM in experiment [4]; more than 4 µM in [5].

`CC(C)CS(=O)(=O)CC(NC(=O)c1ccc(-c2ccsc2)s1)C(=O)NCC#N` (racemic): the Ki in experiment [1] was 61 nM; in experiment [2] it was more than 4 µM; in [3] it was 5.4 µM; in experiment [4], more than 4 µM; in [5], more than 4 µM.

As for `CC(C)CS(=O)(=O)CC(NC(=O)c1ccc(-c2nnn[nH]2)s1)C(=O)NCC#N` (racemic), the inhibition constant (Ki) in experiment [1] is 76 nM; in experiment [2], more than 4 µM; in [3], 34 µM; in experiment [4] it was more than 4 µM; in [5], more than 4 µM.

Take `CC(C)CS(=O)(=O)C[C@H](NC(=O)c1ccccc1)C(=O)N(C)N(C)C#N`: the Ki in [6] was 21 nM; in [10], 15 nM; in experiment [11], 0.55 nM; in experiment [12], 0.66 nM; in [13] it was 5.8 nM. For the same compound, the inhibition result in experiment [7], in [8] and in [9] was “tde” in each case.

Consider `CC(C)CS(=O)(=O)C[C@H](NC(=O)c1ccccc1)C(=O)NCC#N`, for which the Ki in experiment [1] was 33 nM; in [2], more than 40 µM; in experiment [3], 24 µM; in experiment [4] it was more than 40 µM; in experiment [5], 37 µM.

For the compound `CC(C)CS(=O)(=O)CC(NC(=O)c1cccs1)C(=O)NCC#N` (racemic), the Ki in experiment [1] was 45 nM; in experiment [2], more than 40 µM; in experiment [3], 24 µM; in [4], more than 40 µM; in experiment [5], more than 40 µM.

As for `CC(C)CS(=O)(=O)CC(NC(=O)c1ccc(-c2cccs2)s1)C(=O)NCC#N` (racemic), the inhibition constant (Ki) in experiment [1] is 94 nM; in [2], 1.1 µM; in [3], 3.4 µM; in [4] it was 3.2 µM; in experiment [5], more than 4 µM.
